{
  "source": "ChEMBL document CHEMBL4052618",
  "about": "“Design, synthesis, SAR discussion, in vitro and in vivo evaluation of novel selective EGFR modulator to inhibit L858R/T790M double mutants” (Eur J Med Chem, 2017)",
  "key": {"NCI-H1975 [1]": {"tested_on": "NCI-H1975", "assay": "In vivo anti tumor activity against human NCI-H1975 cells xenografted in nude C.B-17 SCID mouse model assessed as relative tumor volume at 20 mg/kg, ig for 18 days measured twice a week relative to control", "format": "functional", "summary_of_the_method": "(§1)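 C.B-17 SCID mice received s.c. inoculation of 5 × 10^6 H1975 cells. At 100-150 mm3 they were randomized (n = 9 per group) and dosed intragastrically once daily for 18 days, with PBS as the control. Tumors were measured by caliper twice weekly, with V = length × width²/2. RTV = V/V0, and T/C% = treated mean RTV / control mean RTV × 100.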"}, "[2]": {"assay": "AUC (0 to 24 hrs) in Sprague-Dawley rat at 1 mg/kg, iv by LC-MS/MS analysis", "format": "ADME, organism-based", "set-up": "time < 24 hr, dose 1 mg/kg, route intravenous", "conditions": "in vivo"}, "[3]": {"molecular_target": "RAC-beta serine/threonine-protein kinase (Homo sapiens) (UniProt P31751)", "assay": "Inhibition of AKT2 (unknown origin) at 1 uM relative to control"}, "[4]": {"assay": "Half life in Sprague-Dawley rat at 10 mg/kg, po administered via gavage by LC-MS/MS analysis", "format": "ADME, organism-based", "conditions": "in vivo", "summary_of_the_method": "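Male Sprague-Dawley rats (200-240 g) were dosed either by tail vein at 1 mg/kg in 2% DMSO/20% PEG400/78% buffered saline or by oral gavage at 10 mg/kg in 0.5% methylcellulose. Blood was drawn by orbital sinus puncture at 2 min to 24 h into heparin, and plasma was analysed by LC/MS/MS in SRM mode. Parameters came from non-compartmental analysis.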"}, "[5]": {"molecular_target": "Mitogen-activated protein kinase 1 (Homo sapiens) (UniProt P28482)", "assay": "Inhibition of MAPK1 (unknown origin) at 1 uM relative to control"}, "[6]": {"assay": "Intrinsic clearance in rat hepatocytes assessed per million cells", "format": "ADME, cell-based, Hepatocyte"}, "[7]": {"molecular_target": "Vascular endothelial growth factor receptor 2 (Homo sapiens) (UniProt P35968)", "assay": "Inhibition of KDR (unknown origin) at 1 uM relative to control"}, "[8]": {"molecular_target": "Epidermal growth factor receptor (Homo sapiens, UniProt P00533, L858R/T790M)", "sequence (P00533 25-1210 T790M/L858R limits assumed)": "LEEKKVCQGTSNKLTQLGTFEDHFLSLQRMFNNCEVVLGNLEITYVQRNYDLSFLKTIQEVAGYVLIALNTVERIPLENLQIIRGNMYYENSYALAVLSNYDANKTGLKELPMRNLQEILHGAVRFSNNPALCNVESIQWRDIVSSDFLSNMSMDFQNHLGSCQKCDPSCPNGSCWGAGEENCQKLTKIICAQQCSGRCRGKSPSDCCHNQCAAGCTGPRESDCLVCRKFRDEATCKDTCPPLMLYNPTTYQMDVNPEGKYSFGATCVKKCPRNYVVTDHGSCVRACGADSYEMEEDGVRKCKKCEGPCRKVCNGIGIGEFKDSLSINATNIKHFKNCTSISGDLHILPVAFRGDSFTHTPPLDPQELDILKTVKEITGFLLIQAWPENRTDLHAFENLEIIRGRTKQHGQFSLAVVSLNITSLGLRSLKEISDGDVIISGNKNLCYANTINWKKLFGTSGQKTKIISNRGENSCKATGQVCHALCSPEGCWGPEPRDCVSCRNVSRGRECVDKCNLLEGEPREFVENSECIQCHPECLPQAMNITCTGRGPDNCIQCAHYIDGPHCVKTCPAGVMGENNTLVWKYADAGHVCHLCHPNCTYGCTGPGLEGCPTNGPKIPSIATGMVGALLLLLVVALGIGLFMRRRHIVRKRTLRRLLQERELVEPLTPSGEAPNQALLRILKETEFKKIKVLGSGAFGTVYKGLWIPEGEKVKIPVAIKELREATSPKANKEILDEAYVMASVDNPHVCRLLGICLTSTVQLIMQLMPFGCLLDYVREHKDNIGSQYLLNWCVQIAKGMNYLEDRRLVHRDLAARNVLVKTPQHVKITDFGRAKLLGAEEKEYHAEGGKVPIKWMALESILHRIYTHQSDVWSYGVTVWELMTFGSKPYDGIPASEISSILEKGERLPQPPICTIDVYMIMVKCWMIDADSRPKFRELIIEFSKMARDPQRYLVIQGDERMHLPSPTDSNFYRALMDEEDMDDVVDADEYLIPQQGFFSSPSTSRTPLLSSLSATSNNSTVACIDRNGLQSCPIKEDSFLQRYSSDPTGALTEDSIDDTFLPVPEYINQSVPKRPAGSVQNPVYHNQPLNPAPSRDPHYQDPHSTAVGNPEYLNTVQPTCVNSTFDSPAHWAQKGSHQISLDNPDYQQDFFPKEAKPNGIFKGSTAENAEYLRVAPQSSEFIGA", "assay": "Inhibition of human recombinant cytoplasmic GST-tagged EGFR T790M/L858R double mutant (668 to 1210 residues) expressed in baculovirus using TK-substrate-biotin preincubated for 15 mins followed by substrate addition measured after 60 mins by FRET-based Z'-Lyte assay"}, "NCI-H1975 [9]": {"tested_on": "NCI-H1975", "assay": "In vivo anti tumor activity against human NCI-H1975 cells xenografted in nude C.B-17 SCID mouse model assessed as relative tumor volume at 10 mg/kg, ig for 18 days measured twice a week relative to control", "format": "functional", "summary_of_the_method": "as §1"}, "[10]": {"molecular_target": "Tyrosine-protein kinase ABL1 (Homo sapiens) (UniProt P00519)", "assay": "Inhibition of ABL1 (unknown origin) at 1 uM relative to control"}, "[11]": {"molecular_target": "Testis-specific serine/threonine-protein kinase 1 (Homo sapiens) (UniProt Q9BXA7)", "assay": "Inhibition of STK22D (unknown origin) at 1 uM relative to control"}, "NCI-H1975 [12]": {"tested_on": "NCI-H1975", "assay": "In vivo anti tumor activity against human NCI-H1975 cells xenografted in nude C.B-17 SCID mouse model assessed as relative tumor volume at 5 mg/kg, ig for 18 days measured twice a week relative to control", "format": "functional", "summary_of_the_method": "as §1"}, "NCI-H1975 [13]": {"tested_on": "NCI-H1975", "assay": "In vivo anti tumor activity against human NCI-H1975 cells xenografted in nude C.B-17 SCID mouse model assessed as tumor volume at 5 mg/kg, ig for 18 days measured twice a week (reference value: 948.05 mm3)", "format": "functional"}, "[14]": {"molecular_target": "cAMP-dependent protein kinase catalytic subunit alpha (Homo sapiens) (UniProt P17612)", "assay": "Inhibition of PRKACA (unknown origin) at 1 uM relative to control"}, "[15]": {"molecular_target": "Mast/stem cell growth factor receptor Kit (Homo sapiens) (UniProt P10721)", "assay": "Inhibition of KIT (unknown origin) at 1 uM relative to control"}, "[16]": {"assay": "Cmax in Sprague-Dawley rat at 10 mg/kg, po administered via gavage after 24 hrs by LC-MS/MS analysis", "format": "ADME, organism-based", "set-up": "dose 10 mg/kg, route oral", "conditions": "in vivo", "summary_of_the_method": "(§2)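 Male Sprague-Dawley rats (200-240 g) received 1 mg/kg by tail-vein injection in 2% DMSO, 20% PEG400 and 78% buffered saline, or 10 mg/kg by oral gavage in 0.5% methylcellulose. Orbital sinus blood was drawn into heparinized tubes at 2, 5, 15 and 30 min and at 1, 2, 4, 8, 12 and 24 h, then centrifuged. Plasma was measured by LC/MS/MS in SRM mode, with non-compartmental analysis.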"}, "[17]": {"assay": "Half life in rat liver microsomes", "format": "ADME, microsome"}, "[18]": {"molecular_target": "Receptor tyrosine-protein kinase erbB-2 (Homo sapiens) (UniProt P04626)", "sequence (P04626 whole entry)": "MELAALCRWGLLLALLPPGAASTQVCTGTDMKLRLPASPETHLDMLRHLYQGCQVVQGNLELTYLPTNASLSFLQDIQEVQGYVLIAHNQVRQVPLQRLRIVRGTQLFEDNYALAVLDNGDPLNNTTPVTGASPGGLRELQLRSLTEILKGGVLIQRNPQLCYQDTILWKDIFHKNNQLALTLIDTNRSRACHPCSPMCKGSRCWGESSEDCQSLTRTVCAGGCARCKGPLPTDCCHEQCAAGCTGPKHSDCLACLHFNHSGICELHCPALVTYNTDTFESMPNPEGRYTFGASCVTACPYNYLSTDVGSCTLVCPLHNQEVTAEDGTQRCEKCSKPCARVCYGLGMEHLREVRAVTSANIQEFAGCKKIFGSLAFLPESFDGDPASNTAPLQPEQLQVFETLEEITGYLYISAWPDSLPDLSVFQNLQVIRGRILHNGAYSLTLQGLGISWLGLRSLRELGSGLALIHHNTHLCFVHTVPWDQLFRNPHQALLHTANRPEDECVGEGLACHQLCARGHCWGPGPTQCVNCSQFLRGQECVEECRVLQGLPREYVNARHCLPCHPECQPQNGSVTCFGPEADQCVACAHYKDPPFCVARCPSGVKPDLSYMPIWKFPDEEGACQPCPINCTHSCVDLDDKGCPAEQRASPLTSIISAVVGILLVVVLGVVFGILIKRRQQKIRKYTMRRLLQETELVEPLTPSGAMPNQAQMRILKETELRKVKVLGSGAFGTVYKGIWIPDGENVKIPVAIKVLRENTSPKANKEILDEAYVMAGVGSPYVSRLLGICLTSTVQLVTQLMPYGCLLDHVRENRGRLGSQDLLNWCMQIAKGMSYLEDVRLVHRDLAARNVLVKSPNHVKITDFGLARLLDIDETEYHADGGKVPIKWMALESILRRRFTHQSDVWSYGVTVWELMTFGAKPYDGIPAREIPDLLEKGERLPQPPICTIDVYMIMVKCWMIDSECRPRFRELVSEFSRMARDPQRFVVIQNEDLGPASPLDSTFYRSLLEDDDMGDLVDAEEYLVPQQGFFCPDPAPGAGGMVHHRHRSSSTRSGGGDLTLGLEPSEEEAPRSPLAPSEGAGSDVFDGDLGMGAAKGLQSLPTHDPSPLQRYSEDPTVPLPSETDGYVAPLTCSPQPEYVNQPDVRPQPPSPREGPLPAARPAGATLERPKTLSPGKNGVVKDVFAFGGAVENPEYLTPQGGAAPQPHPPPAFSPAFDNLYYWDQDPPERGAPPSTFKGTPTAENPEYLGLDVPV", "assay": "Inhibition of ERBB2 (HER2) (unknown origin) at 1 uM relative to control"}, "[19]": {"molecular_target": "Tyrosine-protein kinase Fyn (Homo sapiens) (UniProt P06241)", "assay": "Inhibition of FYN (unknown origin) at 1 uM relative to control"}, "[20]": {"molecular_target": "Protein kinase C gamma type (Homo sapiens) (UniProt P05129)", "assay": "Inhibition of PRKCG (unknown origin) at 1 uM relative to control"}, "[21]": {"molecular_target": "Protein kinase C beta type (Homo sapiens) (UniProt P05771)", "sequence (P05771 2-671 limits assumed)": "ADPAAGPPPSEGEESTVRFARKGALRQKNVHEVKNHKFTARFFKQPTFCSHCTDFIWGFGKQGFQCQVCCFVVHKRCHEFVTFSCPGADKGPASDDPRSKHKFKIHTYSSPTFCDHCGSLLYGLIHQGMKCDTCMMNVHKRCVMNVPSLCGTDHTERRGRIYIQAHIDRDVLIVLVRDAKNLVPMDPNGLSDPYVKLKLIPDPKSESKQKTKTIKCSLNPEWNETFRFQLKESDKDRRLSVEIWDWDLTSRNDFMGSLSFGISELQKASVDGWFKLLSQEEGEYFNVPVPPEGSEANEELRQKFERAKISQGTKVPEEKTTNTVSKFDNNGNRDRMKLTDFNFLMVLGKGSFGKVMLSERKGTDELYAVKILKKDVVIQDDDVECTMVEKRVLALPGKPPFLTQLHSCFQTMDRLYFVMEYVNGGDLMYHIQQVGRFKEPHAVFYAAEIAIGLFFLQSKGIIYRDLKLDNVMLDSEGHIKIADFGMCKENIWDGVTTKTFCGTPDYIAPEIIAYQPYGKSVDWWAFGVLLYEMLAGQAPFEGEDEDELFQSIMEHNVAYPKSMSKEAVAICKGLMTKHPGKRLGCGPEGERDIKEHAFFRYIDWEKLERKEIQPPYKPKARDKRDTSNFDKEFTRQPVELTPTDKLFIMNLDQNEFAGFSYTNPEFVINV", "assay": "Inhibition of PRKCB1 (unknown origin) at 1 uM relative to control"}, "NCI-H1975 [22]": {"tested_on": "NCI-H1975", "assay": "Antiproliferative activity against human NCI-H1975 cells harboring EGFR L858R/T790M double mutant", "format": "functional, cell-based", "summary_of_the_method": "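A431 was grown in EMEM with 10% FBS; HCC827 and NCI-H1975 were grown in RPMI-1640 with 10% FBS. Cell viability experiments were repeated at least three times.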"}, "[23]": {"assay": "Tmax in Sprague-Dawley rat at 10 mg/kg, po administered via gavage by LC-MS/MS analysis", "format": "ADME, organism-based", "conditions": "in vivo", "summary_of_the_method": "as §2"}, "[24]": {"molecular_target": "Tyrosine-protein kinase JAK2 (Homo sapiens) (UniProt O60674)", "assay": "Inhibition of JAK2 (unknown origin) at 1 uM relative to control"}, "[25]": {"molecular_target": "Tyrosine-protein kinase SYK (Homo sapiens) (UniProt P43405)", "assay": "Inhibition of SYK (unknown origin) at 1 uM relative to control"}, "[26]": {"assay": "Intrinsic clearance in human hepatocytes assessed per million cells", "format": "ADME, cell-based, Hepatocyte"}, "[27]": {"molecular_target": "Tyrosine-protein kinase ITK/TSK (Homo sapiens) (UniProt Q08881)", "assay": "Inhibition of ITK (unknown origin) at 1 uM relative to control"}, "[28]": {"molecular_target": "Insulin receptor-related protein (Homo sapiens) (UniProt P14616)", "sequence (P14616 27-742 limits assumed)": "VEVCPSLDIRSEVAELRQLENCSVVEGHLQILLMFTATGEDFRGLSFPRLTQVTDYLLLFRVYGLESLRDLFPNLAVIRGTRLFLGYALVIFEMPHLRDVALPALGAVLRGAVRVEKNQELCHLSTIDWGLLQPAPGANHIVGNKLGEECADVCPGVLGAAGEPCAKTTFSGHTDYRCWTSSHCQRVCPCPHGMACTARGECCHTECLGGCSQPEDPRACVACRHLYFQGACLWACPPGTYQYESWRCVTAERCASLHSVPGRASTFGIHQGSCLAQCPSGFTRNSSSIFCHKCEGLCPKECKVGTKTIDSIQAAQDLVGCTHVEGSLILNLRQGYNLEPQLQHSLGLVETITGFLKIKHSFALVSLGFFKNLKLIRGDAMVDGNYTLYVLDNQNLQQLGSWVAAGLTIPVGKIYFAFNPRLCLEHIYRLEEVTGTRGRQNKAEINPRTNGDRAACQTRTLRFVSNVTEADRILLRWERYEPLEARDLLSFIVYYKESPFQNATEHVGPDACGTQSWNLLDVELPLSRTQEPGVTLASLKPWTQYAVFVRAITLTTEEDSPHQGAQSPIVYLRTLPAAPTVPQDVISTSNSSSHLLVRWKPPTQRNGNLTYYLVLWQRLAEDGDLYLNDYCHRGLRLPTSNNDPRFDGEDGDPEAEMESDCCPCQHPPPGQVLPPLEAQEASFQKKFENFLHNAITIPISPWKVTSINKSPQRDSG", "sequence (P14616 747-1297 limits assumed)": "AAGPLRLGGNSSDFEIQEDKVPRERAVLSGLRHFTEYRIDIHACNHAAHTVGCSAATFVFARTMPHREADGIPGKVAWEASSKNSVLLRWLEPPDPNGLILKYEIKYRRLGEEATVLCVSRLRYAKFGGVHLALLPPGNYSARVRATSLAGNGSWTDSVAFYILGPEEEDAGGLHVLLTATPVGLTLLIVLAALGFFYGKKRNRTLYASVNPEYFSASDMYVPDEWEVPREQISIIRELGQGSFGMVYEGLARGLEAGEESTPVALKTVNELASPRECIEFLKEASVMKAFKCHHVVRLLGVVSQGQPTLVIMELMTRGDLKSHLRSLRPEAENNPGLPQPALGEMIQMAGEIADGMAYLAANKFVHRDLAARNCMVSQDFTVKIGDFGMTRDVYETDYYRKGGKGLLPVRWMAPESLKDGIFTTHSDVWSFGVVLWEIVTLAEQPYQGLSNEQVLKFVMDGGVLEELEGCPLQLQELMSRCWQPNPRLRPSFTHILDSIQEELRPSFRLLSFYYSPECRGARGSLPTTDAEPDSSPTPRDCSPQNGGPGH", "assay": "Inhibition of INSRR (unknown origin) at 1 uM relative to control"}, "[29]": {"molecular_target": "Cyclin-dependent kinase 5/CDK5 activator 1 (Homo sapiens) (UniProt Q00535+Q15078)", "assay": "Inhibition of CDK5/p35 (unknown origin) at 1 uM relative to control", "format": "protein-complex assay"}, "[30]": {"assay": "Intrinsic clearance in mouse liver microsomes", "format": "ADME, microsome", "conditions": "read-out: CLH"}, "[31]": {"assay": "Half life in rat hepatocytes", "format": "ADME, cell-based, Hepatocyte"}, "[32]": {"molecular_target": "Tyrosine-protein kinase BTK (Homo sapiens) (UniProt Q06187)", "assay": "Inhibition of BTK (unknown origin) at 1 uM relative to control"}, "[33]": {"molecular_target": "Insulin-like growth factor 1 receptor (Homo sapiens) (UniProt P08069)", "assay": "Inhibition of IGF1R (unknown origin) at 1 uM relative to control"}, "[34]": {"molecular_target": "Calcium/calmodulin-dependent protein kinase type II subunit beta (Homo sapiens) (UniProt Q13554)", "assay": "Inhibition of CAMK2B (unknown origin) at 1 uM relative to control"}},
  "data": [
    {"compound": "C=CC(=O)Nc1cc(Nc2nccc(-c3cn4c5c(cccc35)CCC4)n2)c(OC)cc1N(C)CCN(C)C", "values": [
      {"measurement": "T/C", "setting": "NCI-H1975 [1]", "result": 12.1, "unit": "%"},
      {"measurement": "AUC(0-t) at 24 h", "setting": "[2]", "result": 190, "unit": "ng·h/mL"},
      {"measurement": "inhibition", "setting": "[3]", "result": 1, "unit": "%"},
      {"measurement": "half-life", "setting": "[4]", "result": 4.1, "unit": "h"},
      {"measurement": "inhibition", "setting": "[5]", "result": -3, "unit": "%"},
      {"measurement": "CLH", "setting": "[6]", "result": 21, "unit": "µL/min/10^6 cells"},
      {"measurement": "inhibition", "setting": "[7]", "result": 37, "unit": "%"},
      {"measurement": "IC50", "setting": "[8]", "result": "2.6 to 2.9", "unit": "nM"},
      {"measurement": "T/C", "setting": "NCI-H1975 [9]", "result": 25.7, "unit": "%"},
      {"measurement": "inhibition", "setting": "[10]", "result": -2, "unit": "%"},
      {"measurement": "inhibition", "setting": "[11]", "result": 72, "unit": "%"},
      {"measurement": "T/C", "setting": "NCI-H1975 [12]", "result": 56.4, "unit": "%"},
      {"measurement": "Activity", "setting": "NCI-H1975 [13]", "result": 527.78, "unit": "mm3"},
      {"measurement": "inhibition", "setting": "[14]", "result": 2, "unit": "%"},
      {"measurement": "inhibition", "setting": "[15]", "result": 5, "unit": "%"},
      {"measurement": "Cmax", "setting": "[16]", "result": 111, "unit": "ng/mL"},
      {"measurement": "half-life", "setting": "[17]", "result": 0.77, "unit": "h"},
      {"measurement": "inhibition", "setting": "[18]", "result": 87, "unit": "%"},
      {"measurement": "inhibition", "setting": "[19]", "result": 7, "unit": "%"},
      {"measurement": "inhibition", "setting": "[20]", "result": -2, "unit": "%"},
      {"measurement": "inhibition", "setting": "[21]", "result": 2, "unit": "%"},
      {"measurement": "IC50", "setting": "NCI-H1975 [22]", "result": 103, "unit": "nM"},
      {"measurement": "Tmax", "setting": "[23]", "result": 3.3, "unit": "h"},
      {"measurement": "inhibition", "setting": "[24]", "result": -6, "unit": "%"},
      {"measurement": "inhibition", "setting": "[25]", "result": 4, "unit": "%"},
      {"measurement": "CLH", "setting": "[26]", "result": 5, "unit": "µL/min/10^6 cells"},
      {"measurement": "inhibition", "setting": "[27]", "result": 66, "unit": "%"},
      {"measurement": "inhibition", "setting": "[28]", "result": 39, "unit": "%"},
      {"measurement": "inhibition", "setting": "[29]", "result": 1, "unit": "%"},
      {"measurement": "CLint scaled", "setting": "[30]", "result": 457, "unit": "mL/min/kg"},
      {"measurement": "half-life", "setting": "[31]", "result": 0.55, "unit": "h"},
      {"measurement": "inhibition", "setting": "[32]", "result": 48, "unit": "%"},
      {"measurement": "inhibition", "setting": "[33]", "result": 21, "unit": "%"},
      {"measurement": "inhibition", "setting": "[34]", "result": 14, "unit": "%"}
    ]}
  ]
}
